The values that follow come from ChEMBL document CHEMBL1817572, “New, potent, selective, and short-acting peptidic V1a receptor agonists” (J Med Chem, 2011).

Numbered stars: 1 amine (or outer) side, 2 acyl side, 3 side chain; on linkers, the order of the positions; unused ones are H or OH. Bridge positions count the residues as written; N and C are the ends. Square brackets hold non-standard residues; d marks the D form. Peptide text beside a SMILES is read from it. * marks the point of attachment. Orn(Me) = CN(CCC[C@H](N[*:1])C(=O)[*:2])[*:3]; X4 = CONC(=O)CC[C@H](N[*:1])C(=O)[*:2]; 3Thi = N[C@@H](Cc1ccsc1)C(=O)O; Orn = NCCC[C@H](N)C(=O)O; Dab = NCC[C@H](N)C(=O)O; Ac4c = NC1(C(=O)O)CCC1; NHOH = ON* Bounds are passed on as bounds.

The target of one assay is Vasopressin V2 receptor (Homo sapiens, UniProt P30518). The assay is described as follows: Agonist activity at recombinant human vasopressin V2 receptor expressed in HEK293 cells by luciferase reporter gene assay. The assay is classed as functional, cell-based. On the technique in general: A reporter such as luciferase makes a cellular process visible.
The species entered for assay [1] is Homo sapiens. Description: Selectivity ratio of EC50 for human vasopressin V1b receptor to EC50 for human vasopressin V1a receptor.
The next assay has as its target Vasopressin V1a receptor (Homo sapiens, UniProt P37288). Description: Agonist activity at recombinant human vasopressin V1a receptor expressed in HEK293 cells by luciferase reporter gene assay. The assay is classed as functional, cell-based. Conditions: read-out: EC50.
For assay [2], the target named is Vasopressin V1a/V2 (Homo sapiens) (UniProt P30518+P37288). The assay is described as follows: Selectivity ratio of EC50 for human vasopressin V2 receptor to EC50 for human vasopressin V1a receptor.
The target in another assay is T1, Vasopressin V1b receptor (Homo sapiens, UniProt P47901).
T1 sequence (P47901 whole entry): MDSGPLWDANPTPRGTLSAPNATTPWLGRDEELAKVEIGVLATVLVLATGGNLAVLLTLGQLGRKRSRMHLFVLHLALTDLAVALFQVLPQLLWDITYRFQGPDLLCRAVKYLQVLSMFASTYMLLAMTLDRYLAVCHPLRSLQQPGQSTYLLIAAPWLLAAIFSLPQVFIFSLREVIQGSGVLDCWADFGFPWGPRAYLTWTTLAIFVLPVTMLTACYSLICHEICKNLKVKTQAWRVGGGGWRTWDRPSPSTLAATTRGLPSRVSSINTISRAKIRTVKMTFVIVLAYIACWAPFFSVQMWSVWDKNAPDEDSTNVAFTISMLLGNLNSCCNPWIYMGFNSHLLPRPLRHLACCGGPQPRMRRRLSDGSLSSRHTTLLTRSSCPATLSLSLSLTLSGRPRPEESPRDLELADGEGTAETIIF
Description: Agonist activity at recombinant human vasopressin V1b receptor expressed in Flp-In-293 cells by luciferase reporter gene assay. Type of assay: functional, cell-based. Conditions: read-out: EC50. Summed up: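 Reporter gene assays in HEK293 cells transiently cotransfected with V1a (human or rat) or human V2 receptor vector plus NFAT-luciferase (V1a) or CRE-luciferase (V2) reporter; V1b in Flp-In-293 stably expressing receptor, OT in CHO-K1 stably expressing receptor, both transiently transfected with NFAT-luciferase. Two days post-transfection, peptides added for 5 h at 37 °C, lysis with luciferin, luminescence read.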

Another assay concerns the target T2, Oxytocin receptor (Homo sapiens, UniProt P30559).
T2 sequence (P30559 whole entry): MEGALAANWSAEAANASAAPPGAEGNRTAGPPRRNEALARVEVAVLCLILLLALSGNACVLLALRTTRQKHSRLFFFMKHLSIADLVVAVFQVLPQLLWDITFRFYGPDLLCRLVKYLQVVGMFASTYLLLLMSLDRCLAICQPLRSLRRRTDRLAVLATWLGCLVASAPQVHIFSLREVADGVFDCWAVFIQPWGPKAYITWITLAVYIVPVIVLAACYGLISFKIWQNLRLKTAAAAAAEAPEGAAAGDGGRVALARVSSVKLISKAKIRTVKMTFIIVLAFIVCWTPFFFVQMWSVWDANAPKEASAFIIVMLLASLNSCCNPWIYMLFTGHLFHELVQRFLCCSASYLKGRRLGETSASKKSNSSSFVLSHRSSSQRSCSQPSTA
Description: Agonist activity at human OT receptor expressed in CHO-K1 cells by luciferase reporter gene assay. The assay is classed as functional, cell-based.

For assay [3], the species on record is Homo sapiens. The assay is described as follows: Selectivity ratio of EC50 for human oxytocin receptor to EC50 for human vasopressin V1a receptor.

Vasopressin V2 receptor, sequence (P30518 whole entry): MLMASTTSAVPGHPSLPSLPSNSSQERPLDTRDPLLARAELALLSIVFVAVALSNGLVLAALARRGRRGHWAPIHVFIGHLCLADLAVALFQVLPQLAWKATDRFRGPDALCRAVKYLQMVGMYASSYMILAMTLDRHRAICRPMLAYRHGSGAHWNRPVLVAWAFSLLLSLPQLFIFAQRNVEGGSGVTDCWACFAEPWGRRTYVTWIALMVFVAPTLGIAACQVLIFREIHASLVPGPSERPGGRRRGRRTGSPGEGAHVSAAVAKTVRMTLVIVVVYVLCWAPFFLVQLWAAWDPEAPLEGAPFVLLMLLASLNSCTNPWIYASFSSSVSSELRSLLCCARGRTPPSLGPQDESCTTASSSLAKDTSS
Vasopressin V1a/V2 (Homo sapiens), sequence (P30518 whole entry, looked up): as the sequence (P30518 whole entry) above
Vasopressin V1a/V2 (Homo sapiens), sequence (P37288 whole entry, looked up): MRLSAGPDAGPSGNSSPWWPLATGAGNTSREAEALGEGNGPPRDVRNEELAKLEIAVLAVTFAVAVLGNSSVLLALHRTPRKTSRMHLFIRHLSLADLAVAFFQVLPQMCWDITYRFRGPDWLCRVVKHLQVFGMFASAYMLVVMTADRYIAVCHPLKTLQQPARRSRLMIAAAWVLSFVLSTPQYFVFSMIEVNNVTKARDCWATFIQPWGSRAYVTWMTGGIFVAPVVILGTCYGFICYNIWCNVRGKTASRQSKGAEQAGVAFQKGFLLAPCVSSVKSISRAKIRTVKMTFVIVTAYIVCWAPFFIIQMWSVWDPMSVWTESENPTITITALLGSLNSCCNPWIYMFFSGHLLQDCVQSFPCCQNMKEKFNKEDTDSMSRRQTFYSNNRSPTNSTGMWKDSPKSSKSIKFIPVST
Vasopressin V1a receptor, sequence (P37288 whole entry): as the sequence (P37288 whole entry, looked up) above

With `CC[C@H](C)[C@@H]1NC(=O)[C@H](Cc2ccsc2)NC(=O)[C@@H](N)CSSC[C@@H](C(=O)N2CCC[C@H]2C(=O)N[C@@H](CCN)C(=O)NCC(N)=O)NC(=O)[C@H](CC(N)=O)NC(=O)[C@H](CC(N)=O)NC1=O` (H-C[3Thi]INNCP[Dab]G-NH2; disulfide 1-6), the EC50 is greater than 10 µM at Vasopressin V2 receptor (hek293, read-out: EC50); greater than 10 µM on Vasopressin V2 receptor (read-out: pEC50 (converted)); 0.0074 µM at Vasopressin V1a receptor; 0.38 µM on Vasopressin V1b receptor; greater than 10 µM on Oxytocin receptor (cho-k1, read-out: EC50); greater than 10 µM at Oxytocin receptor (read-out: pEC50 (converted)). The results for the Ratio EC50 (in the assay listed under Homo sapiens [1]; in assay [2]; in the assay filed under Homo sapiens [3]) were 51, greater than 1300 and greater than 1300, respectively.

Take `CC[C@H](C)[C@@H]1NC(=O)[C@H](Cc2ccccc2)NC(=O)[C@@H](N)CSSC[C@@H](C(=O)N2CCC[C@H]2C(=O)N[C@@H](CCCNC)C(=O)NCC(N)=O)NC(=O)[C@H](CC(N)=O)NC(=O)[C@H](CC(N)=O)NC1=O` (H-CFINNCP[Orn(Me)]G-NH2; disulfide 1-6): the EC50 on Vasopressin V2 receptor (hek293, read-out: EC50) was greater than 10 µM; on Vasopressin V2 receptor (read-out: pEC50 (converted)), greater than 10 µM; on Vasopressin V1a receptor it was 0.0024 µM; on Vasopressin V1b receptor, 0.065 µM; at Oxytocin receptor (cho-k1, read-out: EC50), greater than 10 µM; on Oxytocin receptor (read-out: pEC50 (converted)) it was greater than 10 µM. The Ratio EC50 in the assay listed under Homo sapiens [1] is 27; in assay [2], greater than 4100; in the assay listed under Homo sapiens [3] it was greater than 4100.

`CC[C@H](C)[C@@H]1NC(=O)C2(CCC2)NC(=O)[C@@H](N)CSSC[C@@H](C(=O)N2CCC[C@H]2C(=O)N[C@@H](CCCN)C(=O)NCC(N)=O)NC(=O)[C@H](CC(N)=O)NC(=O)[C@H](CC(N)=O)NC1=O` (H-C[Ac4c]INNCP[Orn]G-NH2; disulfide 1-6): the EC50 on Vasopressin V2 receptor (hek293, read-out: EC50) was greater than 10 µM; at Vasopressin V2 receptor (read-out: pEC50 (converted)), greater than 10 µM; at Vasopressin V1a receptor, 0.0079 µM; at Vasopressin V1b receptor, 0.11 µM; at Oxytocin receptor (cho-k1, read-out: EC50) it was greater than 10 µM; on Oxytocin receptor (read-out: pEC50 (converted)), greater than 10 µM. The Ratio EC50 in the assay listed under Homo sapiens [1] was 13; in assay [2], greater than 1200; in the assay listed under Homo sapiens [3], greater than 1200.

Consider `CC[C@H](C)[C@@H]1NC(=O)[C@H](Cc2ccccc2)NC(=O)[C@@H](N)CSSC[C@@H](C(=O)N2CCC[C@H]2C(=O)N[C@@H](CCCN)C(=O)NCC(N)=O)NC(=O)[C@H](CC(N)=O)NC(=O)[C@H](CCC(=O)NOC)NC1=O` (H-CFI[X4]NCP[Orn]G-NH2; disulfide 1-6), for which the EC50 on Vasopressin V2 receptor (read-out: EC50) is 1.7 µM; on Vasopressin V1a receptor, 0.0011 µM; on Vasopressin V1b receptor it was 0.028 µM; at Oxytocin receptor (cho-k1, read-out: EC50) it was greater than 10 µM; on Oxytocin receptor (read-out: pEC50 (converted)) it was greater than 10 µM. For the same compound, the values for the Ratio EC50 (in the assay listed under Homo sapiens [1]; in assay [2]; in the assay filed under Homo sapiens [3]) were 25, 1500 and greater than 9000, respectively.

With `CC[C@H](C)[C@@H]1NC(=O)[C@H](Cc2ccccc2)NC(=O)[C@@H](N)CSSC[C@@H](C(=O)N2CCC[C@H]2C(=O)N[C@@H](CCCN)C(=O)NCC(N)=O)NC(=O)[C@H](CC(N)=O)NC(=O)[C@H](CC(=O)NC)NC1=O` (H-CFID(NHMe)NCP[Orn]G-NH2; disulfide 1-6), the EC50 at Vasopressin V2 receptor (hek293, read-out: EC50) is greater than 10 µM; at Vasopressin V2 receptor (read-out: pEC50 (converted)) it was greater than 10 µM; on Vasopressin V1a receptor it was 0.0036 µM; at Vasopressin V1b receptor it was 0.039 µM; on Oxytocin receptor (cho-k1, read-out: EC50) it was greater than 10 µM; on Oxytocin receptor (read-out: pEC50 (converted)) it was greater than 10 µM. Moreover, the Ratio EC50 in the assay filed under Homo sapiens [1] was 10; in assay [2], greater than 2700; in the assay filed under Homo sapiens [3] it was greater than 2700.

As to `CC[C@H](C)[C@@H]1NC(=O)[C@H](Cc2ccccc2)NC(=O)[C@@H](N)CSSC[C@@H](C(=O)N2CCC[C@H]2C(=O)N[C@@H](CCCN)C(=O)NCC(N)=O)NC(=O)[C@H](CC(N)=O)NC(=O)[C@H](CC(=O)NO)NC1=O` (H-CFID(NHOH)NCP[Orn]G-NH2; disulfide 1-6), the EC50 on Vasopressin V2 receptor (read-out: EC50) was 2.6 µM; at Vasopressin V1a receptor, 0.0041 µM; at Vasopressin V1b receptor, 0.056 µM; on Oxytocin receptor (cho-k1, read-out: EC50) it was greater than 10 µM; on Oxytocin receptor (read-out: pEC50 (converted)) it was greater than 10 µM. Moreover, the Ratio EC50 is 13 in the assay filed under Homo sapiens [1], 630 in assay [2] and greater than 2400 in the assay listed under Homo sapiens [3].
